# Compounds with a hit are over-represented: about 3.3% of the library has one in this group of screens.
# NRP1-CendR mod: modulators of CendR peptide binding to human neuropilin-1; O14786; FAM-RPARPAR peptide binding to NRP-1, fluorescence polarization; inhibition, % at 25 µM; hit rate 0.85% among 360,000; AID 602438;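 active = inhibition or corrected inhibition above about 18%, plus a signal ratio from 0.5 to 1.5, limit read from the data, passing the limit was not always enough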
# Target sequence (O14786 whole entry, looked up): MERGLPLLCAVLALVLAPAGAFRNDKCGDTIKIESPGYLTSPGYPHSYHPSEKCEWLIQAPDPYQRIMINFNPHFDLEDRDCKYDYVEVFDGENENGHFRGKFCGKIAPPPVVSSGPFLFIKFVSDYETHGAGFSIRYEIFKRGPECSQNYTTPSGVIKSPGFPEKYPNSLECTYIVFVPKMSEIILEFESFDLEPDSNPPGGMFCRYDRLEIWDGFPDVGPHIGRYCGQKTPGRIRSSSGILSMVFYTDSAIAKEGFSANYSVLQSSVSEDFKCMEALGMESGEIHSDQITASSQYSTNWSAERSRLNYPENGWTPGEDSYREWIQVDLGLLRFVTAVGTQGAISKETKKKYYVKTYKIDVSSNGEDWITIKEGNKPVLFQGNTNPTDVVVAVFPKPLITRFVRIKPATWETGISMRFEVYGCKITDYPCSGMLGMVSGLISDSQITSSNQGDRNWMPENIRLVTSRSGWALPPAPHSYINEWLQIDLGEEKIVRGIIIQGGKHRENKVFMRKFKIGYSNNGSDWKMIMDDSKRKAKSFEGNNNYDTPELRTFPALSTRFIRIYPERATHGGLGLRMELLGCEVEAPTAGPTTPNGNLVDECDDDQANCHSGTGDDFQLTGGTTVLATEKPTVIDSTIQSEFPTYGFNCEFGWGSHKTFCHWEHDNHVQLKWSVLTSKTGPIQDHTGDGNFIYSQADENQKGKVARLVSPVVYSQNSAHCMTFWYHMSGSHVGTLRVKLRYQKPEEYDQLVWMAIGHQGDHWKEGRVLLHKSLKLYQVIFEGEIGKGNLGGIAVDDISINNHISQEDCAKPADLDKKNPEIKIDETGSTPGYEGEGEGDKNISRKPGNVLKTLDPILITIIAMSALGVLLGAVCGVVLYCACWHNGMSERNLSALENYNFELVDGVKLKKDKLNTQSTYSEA
# Myeloid diff MLP: myeloid differentiation induction. hit rate 1% among 360,000. calls only at 10 µM. ER-HoxA9 myeloid progenitors, lysozyme-GFP differentiation, flow cytometry;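 active = normalized GFP-positive differentiation at or above the plate's own cutoff, the solvent-only control mean plus 3 SD; inconclusive = no clear call, values can overlap the other calls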;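 note: cells exposed to compound for four days before flow analysis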
# Arrestin-AP2 inh: inhibitors of human beta-arrestin and AP2 interaction; FITC-arrestin peptide / GST-AP2 beads, flow cytometry; AP2 beta2 appendage carries R879A mutation; inhibition, % at 10 µM; hit rate 0.31% among 340,000; AID 504490;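 active = inhibition above a set limit, near 3 SD of compounds lacking own fluorescence, cut at about 54% in these data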;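 note: plate controls were DMSO wells for no effect and 5 µM unlabelled arrestin peptide for full effect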
#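 System: GST-AP2 R879A glutathione beads | Also added: FITC-arrestin peptide, 50 nM | Times: 12 min plus 1 h, RT | Signal: Bead flow cytometry, FITC channel | Buffer or medium: PBS with 0.05% Tween 20 and 0.1% BSA | Read-out basis: Percent drop in bead-associated FITC signal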
# Granule exo inh: blocks lytic granule exocytosis; TALL-104 LAMP-1 surface exposure, flow cytometry; cells stimulated with thapsigargin and PMA; inhibition, % at 10 µM; hit rate 0.66% among 360,000; AID 651702;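 active = inhibition above about 55%, limit read from the data; inconclusive = no clear call, values can overlap the other calls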
# ABCB6 inh 2: blocks the human ABCB6 transporter. K562-ABCB6 porphyrin accumulation, flow cytometry, 1 h; stronger effect = lower value. fluorescence ratio to DMSO, % at 10 µM. hit rate 0.19% among 360,000. AID 602162;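 active = fluorescence ratio to DMSO below 75%, the collection mean minus 3 SD; inconclusive = too few cells collected in the well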;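 note: signal is porphyrin accumulated inside mitochondria; 100% equals median channel fluorescence of DMSO control wells; lower ratio means ABCB6 inhibition with less porphyrin fluorescence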
# ATG4B inh: inhibitors of human ATG4B cysteine protease; Q9Y4P1; ATG4B cleavage of LC3-PLA2, NBD-HPC fluorescence, 1 h; inhibition, % at 8.33 µM; hit rate 0.51% among 340,000; AID 504462; in the data active = inhibition above about 40%
# * = called active by the depositor; i = inactive; ? = inconclusive; / = no result given; + = active, no number; ! = not confirmed by another sample.
SMILES,NRP1-CendR mod,Myeloid diff MLP,Arrestin-AP2 inh,Granule exo inh,ABCB6 inh 2,ATG4B inh
O=C(NCCc1c[nH]c2ccccc12)c1cccc(S(=O)(=O)Nc2ccccc2Cl)c1,-10,i,-1,2,100,-8
CCCc1nnc(NC(=O)CCC(=O)NCCc2ccc(OC)c(OC)c2)s1,-5,i,1,4,98,-8
O=C(Nc1c[nH]c(=O)[nH]c1=O)c1ccccc1Cl,7,i,43,-1,102,0
Cc1cccc(Nc2nc(N)nc(-c3oc4ccccc4c3C)n2)c1,-7,+,-11,12,97,6
C/C(=N\NC(=S)Nc1cc(S(=O)(=O)N2CCOCC2)ccc1Cl)c1ccc(N2CCOCC2)cc1,-24,+,-30,-4,96,-11
O=C(NCC(=O)N(Cc1ccccc1)C(C(=O)NC1CCCCC1)c1ccco1)c1ccco1 (stereo unspecified),15,i,-2,7,102,2
O=C1/C(=C\c2ccc(Br)cc2)SC(=S)N1NS(=O)(=O)c1ccccc1,-53,i,-6,57*,98,13
COC(=O)[C@H]1[C@@H](C)N(Cc2ccccc2)C(=O)N[C@H]1c1cccc(C(F)(F)F)c1,-3,+,24,-3,99,0
O=C(C1CCC(CNc2nc(=S)[nH]c3ccccc23)CC1)N1CCN(c2ccccn2)CC1 (stereo unspecified),1,+,9,2,97,6
COc1ccc(CC(=O)OCC(=O)NCc2ccco2)cc1,4,i,-32,0,90,3
O=C(O)CCCCCNC(=O)Cn1nnc2ccccc2c1=O,-5,i,15,-3,102,-6
O=C(CSc1nccn1Cc1ccc(F)cc1)NC1CCCC1,7,i,3,-2,97,2
O=C(Nc1ccc(S(=O)(=O)Nc2nccs2)cc1)c1c(F)c(F)c(F)c(F)c1F,-14,?,1,14,99,2
Cc1sc2nc3ccc(NCc4ccco4)nn3c(=O)c2c1C,-23,+,4,4,104,-6
COC(=O)C1=C(C)NC(C)=C(C(=O)OC)C1C(=O)OC(C)C(=O)c1ccccc1 (stereo unspecified),25*!,i,-7,-2,85,-14
CCOC(=O)c1cnc2ccc(OCC)cc2c1N1CCN(c2ccccc2OC)CC1,-3,i,-3,0,95,-2
O=C(NCC1(c2ccccc2)CCCC1)c1ccccc1Br,-4,i,4,-4,103,-6
C#CCNCCS(=O)(=O)N(Cc1ccc(Br)cc1)[C@@H](CC(C)C)C(=O)O,-1,i,-6,0,101,-6
CCCCOCCCn1c(-c2ccco2)nc2nc3ccccc3nc21,-45,+,25,4,109,-7
COc1ccc([C@H](NC(=O)OC(C)(C)C)C(=O)OC(C)(C)C)cc1,17,i,-10,-6,99,29
CCSc1nc2cc(C(=O)OC)ccc2c(=O)n1CC,-10,i,-9,0,96,-7
COc1ccc(NC(=O)CSc2nc3c(c(=O)n2C)SCC3)cc1OC,-4,i,46,-3,95,3
CC1(C)Cc2ccccc2C2CC(O)C(=O)N21 (stereo unspecified),0,+,8,-3,119,2
Cc1ccccc1C(=O)N1CCC(C(=O)OCc2ccccn2)CC1,5,i,-7,0,96,-13
CCOc1ccc(-n2c(SCC(=O)Nc3ccc(CC)cc3)nc3n[nH]c(C)c3c2=N)cc1,1,+,-8,-4,227,-1
SMILES,NRP1-CendR mod,Myeloid diff MLP,Arrestin-AP2 inh,Granule exo inh,ABCB6 inh 2,ATG4B inh
Cc1ccc2c(c1)c1c3n2CCN=C3CCC1,-8,+,-2,2,100,-11
CCn1cc(/C=N/NC(=O)COc2cccc3cccnc23)c2ccccc21,15,i,23,12,96,-28
CC(O)[C@H]1CC[C@H]2[C@@H]3CC[C@H]4C[C@@H](O)CC[C@]4(C)[C@H]3/C(=N/O)C[C@]12C (stereo partly specified),6,i,0,82*,97,-16
COc1cccc(/C(O)=C2/C(=O)C(=O)N(CCN(C)C)C2c2ccc(Br)cc2)c1 (stereo unspecified),20*,i,-2,2,90,-13
COc1ccc(-c2cc(NC=O)c3ncc(-c4cccc(C(=O)NCCN(C)C)c4)n3c2)cc1,-24,+,/,8,109,/
O=c1c2c(-c3ccccc3)csc2nc2c3ccccc3c(NCCN3CCOCC3)nn12,2,/,6,67*,92,-12
O=[N+]([O-])c1ccc(/C=C/C2=NN(c3ccccc3)C(c3ccco3)C2)cc1 (stereo unspecified),-182,+,-104,-1,/,4
COc1ccc(C(=O)N/C(=C\c2ccc3c(c2)OCO3)C(=O)N2CCOCC2)cc1,8,i,1,0,96,3
Cc1ccc(/C=N/NC(=O)c2ccc(N(C)S(=O)(=O)c3ccccc3)cc2)cc1,-5,i,1,-17,97,0
COc1cc(C2C(C#N)=C(N)N(c3cccnc3)C3=C2C(=O)CCC3)ccc1O (stereo unspecified),-35,i,5,3,103,6
CC(=O)CC(c1ccccc1)S(=O)(=O)c1ccc([N+](=O)[O-])cc1 (stereo unspecified),1,+,-15,13,127,2
Cc1noc(C)c1C(=O)OCC(=O)NCc1ccccc1,24*,i,-9,3,90,-2
CCn1c(=O)n(CC)c2cc(N3CCCC3)c(NC(=O)c3ccccc3OC)cc21,-11,i,3,26,99,-14
Cc1nn(CCc2nn[nH]n2)c2nc(-c3ccc(C4CCCCC4)cc3)cc(C(F)(F)F)c12,-6,+,34,0,101,29
COc1ccccc1NC(=O)COC(=O)CC(C)(C)CC1=NS(=O)(=O)c2ccccc2N1,-4,i,-4,0,98,-3
Cc1noc(C)c1NC(=O)Nc1ccc2c(c1)C(=O)N([C@H](C)CO)C[C@H](C)[C@@H](CN(C)C(=O)NC(C)C)O2,27*,i,-1,-20,95,-9
Cc1ccc(NS(=O)(=O)c2c(C(=O)N3CCCCCC3)c(C)n(C)c2C)c(C)c1,26*,i,42,8,98,-14
CCOc1cc(NC(=S)Nc2ccccc2)c(OCC)cc1NC(=O)c1ccccc1,4,i,11,3,103,3
O=C(CC(=O)c1ccccc1)Nc1ccc([N+](=O)[O-])cc1,25*,i,-14,0,88,-5
CC1CCCCC1NC(=O)C1CCC(CNc2c(N3CCCCC3)c(=O)c2=O)CC1 (stereo unspecified),4,i,0,0,101,-3
COc1ccccc1C(=O)NN(C)C1=NS(=O)(=O)c2ccccc21,20*,i,6,3,100,-6
COc1ccc(OC)c(CN2C(=O)CN(S(C)(=O)=O)CC2(C)C(=O)Nc2c(C)cccc2C)c1 (stereo unspecified),-14,i,/,-4,/,/
